TRPC4 act: activators of mouse TRPC4 channel, primary screen, Fluo4 calcium, HEK293 TRPC4beta/mu-opioid cells | Short transient receptor potential channel 4 (Mus musculus), Q9QUQ5 | Fluo4 calcium fluorescence; stronger effect = higher value | B-score at 10 µM | 310,000 tested, 0.49% active;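 active = B-score above 5 SD of library B-scores, and initial fluorescence ratio not above library mean plus 5 SD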;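 also: positive B-score marks a calcium rise read as TRPC4 activation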
Target sequence (Q9QUQ5 whole entry, looked up): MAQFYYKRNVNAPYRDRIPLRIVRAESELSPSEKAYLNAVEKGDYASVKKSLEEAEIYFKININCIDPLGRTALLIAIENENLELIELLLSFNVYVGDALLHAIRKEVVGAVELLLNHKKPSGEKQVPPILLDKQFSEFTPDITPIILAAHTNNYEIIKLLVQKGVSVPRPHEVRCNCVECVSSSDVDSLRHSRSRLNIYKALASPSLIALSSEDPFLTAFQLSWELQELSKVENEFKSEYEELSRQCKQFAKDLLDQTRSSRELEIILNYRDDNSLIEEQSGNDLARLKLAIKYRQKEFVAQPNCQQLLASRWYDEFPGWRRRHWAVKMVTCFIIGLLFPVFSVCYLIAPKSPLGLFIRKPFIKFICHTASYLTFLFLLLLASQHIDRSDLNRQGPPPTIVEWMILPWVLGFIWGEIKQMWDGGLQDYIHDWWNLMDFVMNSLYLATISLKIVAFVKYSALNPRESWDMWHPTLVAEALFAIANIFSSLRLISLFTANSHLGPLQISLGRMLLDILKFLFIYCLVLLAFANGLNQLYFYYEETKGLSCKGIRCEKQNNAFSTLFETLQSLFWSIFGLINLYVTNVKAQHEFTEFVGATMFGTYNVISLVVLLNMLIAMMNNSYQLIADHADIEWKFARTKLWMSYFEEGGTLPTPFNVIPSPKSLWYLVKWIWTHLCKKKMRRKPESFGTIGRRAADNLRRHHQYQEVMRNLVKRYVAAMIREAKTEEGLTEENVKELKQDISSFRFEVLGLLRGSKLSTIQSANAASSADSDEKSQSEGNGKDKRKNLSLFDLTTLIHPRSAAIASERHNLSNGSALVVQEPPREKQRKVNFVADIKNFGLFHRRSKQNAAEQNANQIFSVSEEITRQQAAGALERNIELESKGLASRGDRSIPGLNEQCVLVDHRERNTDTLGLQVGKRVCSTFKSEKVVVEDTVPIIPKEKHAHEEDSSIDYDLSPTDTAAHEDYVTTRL
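system = HEK293 cells stably co-expressing mouse TRPC4beta and mu-opioid receptor | schedule = Fluo4 dye loading 45 min at room temperature, 110 s recording | measure = B-scored integrated calcium fluorescence ratio | signal = Fluo4 calcium-sensitive dye fluorescence, kinetic, 1 Hz baseline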
TRPC4 PAM: positive allosteric modulators of TRPC4, primary screen, cell-based, mouse TRPC4beta, HEK293 mu-opioid, Fluo-4 calcium | DAMGO EC20, Fluo-4 Ca2+ flux; stronger effect = higher value | AID 2227, 2009 | Short transient receptor potential channel 4 (Mus musculus), Q9QUQ5 | 310,000 tested, 0.42% active | B-score at 10 µM;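 active = B-score of calcium response area above 5 SD of library B-scores, with initial fluorescence ratio within 5 SD of library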
TRPC4 block: inhibitors of mouse TRPC4 channel, primary screen, Fluo4 calcium, HEK293 TRPC4beta/mu-opioid cells; Short transient receptor potential channel 4 (Mus musculus), Q9QUQ5; DAMGO-evoked Fluo4 calcium flux; stronger effect = lower value; B-score at 10 µM; 300,000 tested, 0.39% active;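 active = B-score over 3 SD under the library average, no early fluorescence shift, positive overall ratio signal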
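System: stable TRPC4beta/mu-opioid receptor HEK293 cells; Dosing: single-point compound dosing; Measured by: Fluo4 Ca2+ flux fluorescence; Read-out basis: per-well B score of integrated baseline-normalized Fluo4 ratio.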
TRPC6 act: mouse TRPC6 channel activators, primary screen, cell-based, HEK293, membrane potential dye | 310,000 tested, 0.13% active | HEK293-TRPC6 membrane potential dye fluorescence; stronger effect = higher value | B-score at 10 µM | AID 2550, 2010;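 active = B-score of the integrated fluorescence ratio above library mean plus 3 SD, and starting fluorescence ratio within library mean plus 5 SD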;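 also: higher score means more depolarization so channel activation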
TRPC6 inhibitor: mouse TRPC6 channel inhibitors, primary screen, cell-based, HEK293, membrane potential dye; Short transient receptor potential channel 6 (Mus musculus), Q61143; ACh-evoked depolarization; stronger effect = lower value; B-score at 10 µM; 310,000 tested, 1.1% active; AID 2553, 2010;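 active = B-score under library mean minus 3 SD, initial fluorescence not abnormally high, positive integrated signal ratio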;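 also: B-score derived from integrated fluorescence ratio over the kinetic read; more negative B-score means stronger inhibition of depolarization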
TRPC4 sel inh 2: second selectivity test of TRPC6 inhibitors: effect on mouse TRPC4; shares compounds with TRPC6 inhibitor; AID 2776; HEK293 TRPC4/MOR, membrane potential dye fluorescence; channel activated by saturating DAMGO dose; 920 tested, 42% active; inhibition, % at 10 µM;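 active = compounds whose fluorescence signal differed from control wells by over 3 SD, either direction, in both duplicate plates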
TRPC4 spec: mouse TRPC4 modulation by TRPC6 hits, confirmation, selectivity assay for TRPC6 inhibitor project, cell-based, HEK293 TRPC4/mu-opioid, membrane potential dye; shares compounds with TRPC6 inhibitor; membrane potential fluorescence; activity change, negative = inhibition, % at 10 µM; 920 tested, 61% active;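 active = rise or fall in signal beyond 3 SD of buffer-only wells in both replicate plates, either sign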;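 also: integrated kinetic ratio of fluorescence range over baseline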
HEK293 MPD ctr 2-1: nonspecific membrane potential effects, parental HEK293, confirmation, counter-screen for TRPC6 inhibitor project, cell-based, second counter screen; shares compounds with TRPC6 inhibitor; signal change vs control, % at 10 µM; 920 tested, 31% active; parental HEK293 membrane potential dye fluorescence; maximal acetylcholine challenge after compound addition;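 active = membrane potential signal moving either way by over 3 SD of the maximum-effect control, in both duplicate plates, meaning non-specific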
HEK293 MPD ctr-1: membrane potential modulation in parental HEK293, confirmation, counter-screen for TRPC6 inhibitor project, cell-based | AID 2780, 2010 | parental HEK293 membrane potential dye fluorescence | shares compounds with TRPC6 inhibitor | 920 tested, 60% active | membrane potential signal change, % at 10 µM;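 active = membrane potential signal shifting up or down by more than 3 SD of buffer-only wells, on both duplicate plates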
HEK293 MPD ctr-2: parental HEK293 membrane potential modulation, confirmation, counter-screen for TRPC6 modulator project, cell-based. membrane potential signal change, % at 10 µM. 2,400 tested, 51% active. membrane potential dye fluorescence. shares compounds with TRPC6 inhibitor;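 active = membrane potential signal moves up or down beyond 5 SD from buffer-only wells, on both duplicate plates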
HEK293 MPD ctr 2-2: parental HEK293 nonspecific activity of TRPC6 modulators, second screen | shares compounds with TRPC6 inhibitor | membrane potential dye fluorescence; after compound, maximal acetylcholine stimulation | inhibition, % at 10 µM | 2,400 tested, 14% active;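 active = membrane potential signal drops by more than 5 SD from the mean control signal, in both duplicate plates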
TRPC4/MOR mod: TRPC4 modulation by TRPC6 hit compounds, confirmation, selectivity assay for TRPC6 modulator project, cell-based, HEK293 TRPC4/mu-opioid, membrane potential dye, mouse; shares compounds with TRPC6 inhibitor; membrane potential fluorescence; percent change from control (negative = decrease, positive = increase), % at 10 µM; 2,400 tested, 69% active; AID 488927, 2010;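 active = membrane potential signal moved up or down beyond 5 SD of buffer control wells, in both duplicate plates, actives on both sides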
TRPC4 ctr inh 2: second selectivity test of TRPC6 modulators against mouse TRPC4; shares compounds with TRPC6 inhibitor; HEK293 TRPC4/mu-opioid, membrane potential dye fluorescence; stimulated with maximal-effect DAMGO; inhibition, % at 10 µM; 2,400 tested, 55% active; AID 488928;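 active = drop in membrane potential signal beyond 5 SD of the control wells in both duplicate plates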;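 also: TRPC4 counter screen for TRPC6 hits run under conditions tuned for TRPC6 not TRPC4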
TRPC6 inh conf: mouse TRPC6 channel inhibitors, confirmation, HEK293 cells, membrane potential dye, duplicate. inhibition, % at 10 µM. shares compounds with TRPC6 inhibitor. 3,300 tested, 43% active. ACh-evoked depolarization;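 active = fluorescence ratio falls more than 5 SD below the full-stimulation control mean, in both duplicate runs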;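 also: integrated fluorescence ratio of peak minus minimum over baseline after agonist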
TRPC6 act confirm: mouse TRPC6 channel activators, confirmation, HEK293 cells, membrane potential dye, duplicate. shares compounds with TRPC6 inhibitor. HEK293-TRPC6 membrane potential dye fluorescence, FDSS. activation, % at 10 µM. 2,800 tested, 11% active;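 active = ratio signal rise beyond 5 SD above unstimulated control wells' mean, seen in both duplicate runs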
Numbers stand for hits; i = inactive; nt = not tested or not shown; + = active, no number. Shown are actives, neighbours in structure and some others; about 2.3% of the full set was active somewhere.

SMILES | TRPC4 act | TRPC4 PAM | TRPC4 block | TRPC6 act | TRPC6 inhibitor | HEK293 MPD ctr-2 | HEK293 MPD ctr 2-2 | TRPC4/MOR mod | TRPC4 ctr inh 2 | TRPC6 inh conf | TRPC6 act confirm | others
Nc1nc(N2CCOCC2)cc(=O)[nH]1 | i | i | i | i | i | nt | nt | nt | nt | nt | nt
O=C(COC(=O)c1nc(Cl)ccc1Cl)NCc1cccs1 | i | i | i | i | i | nt | nt | nt | nt | nt | nt
COCC(=O)Nc1ncc(S(=O)(=O)c2ccc([N+](=O)[O-])cc2)s1 | i | i | i | i | i | nt | nt | nt | nt | nt | nt
CCC(=O)Nc1ccc(-n2nnnc2SCC(=O)NNC(=O)c2ccco2)cc1 | i | i | i | i | i | nt | nt | nt | nt | nt | nt
CCOC(=O)c1cc(C)n(-c2c(C)n(C)n(-c3ccccc3)c2=O)c1C | i | i | i | i | -6 | i | i | i | i | i | i
CCCCCC(=O)N/N=C(\C)c1ccc(Cl)cc1 | i | i | i | i | i | nt | nt | nt | nt | nt | nt
Cc1ccc2[nH]c3c(=O)n(CCN4CCOCC4)cnc3c2c1 | i | i | i | i | i | nt | nt | nt | nt | nt | nt
COc1ccc2c(n1)Sc1nc3ccccc3nc1N2 | i | i | i | 19 | i | 210% | i | 106% | i | i | i
Nc1cccc(C(=O)OCC(=O)Nc2cccc3c2C(=O)c2ccccc2C3=O)c1 | i | i | i | i | i | nt | nt | nt | nt | nt | nt
COc1ccc(C2=CSC3=NCCN23)cc1Br | i | i | i | i | -5.22 | i | i | i | 35.5% | i | i
Cc1c(C(=O)N/N=C/c2cccnc2)nnn1-c1nonc1N | i | i | i | i | i | nt | nt | nt | nt | nt | nt
O=c1c(O)c(-c2cccs2)oc2ccc(Cl)cc12 | i | i | i | 76 | i | + | i | 326% | 82% | i | 334%
Cn1c(CCNC(=O)c2ccccc2F)nnc1SCC(=O)Nc1ccccc1F | i | i | i | i | i | nt | nt | nt | nt | nt | nt
CCOC(=O)N1CCN(C(=O)COc2ccc3ccccc3c2Br)CC1 | i | i | i | i | -6.6 | i | i | 12% | i | i | nt
Cn1c(=O)c(Nc2ccc(O)cc2)c2c3c(cccc31)C(=O)c1ccccc1-2 | i | i | i | i | -6 | i | i | -27% | 59% | i | i
COc1ccc(NC(=S)N2CCCC(c3nc4ccc(C)cc4[nH]3)C2)cc1 (stereo not drawn) | i | i | i | i | -6.5 | i | i | i | i | i | i
O=C(c1ccccc1NS(=O)(=O)c1cccc([N+](=O)[O-])c1)N1CCCC1 | i | i | i | i | i | nt | nt | nt | nt | nt | nt
Cc1cc(=O)n2c3ccccc3n(CC(O)CN3CCN(CCO)CC3)c2c1C#N (stereo not drawn) | i | i | i | i | i | nt | nt | nt | nt | nt | nt
CCN(CC)CCCNc1cc(C(F)(F)F)c(C#N)c2nc3ccccc3n12 | i | i | i | i | -6.5 | i | 66% | -66% | 71% | 70% | i
Cc1ccc(C23CC4CC(CC(CN)(C4)C2)C3)cc1 | i | i | i | i | -7.5 | nt | nt | nt | nt | i | i | TRPC4 sel inh 2=42%;TRPC4 spec=-11%;HEK293 MPD ctr 2-1=i;HEK293 MPD ctr-1=-176%
N/C(=N\OC(=O)c1ccco1)c1cccc([N+](=O)[O-])c1 | i | i | i | i | -5.3 | i | i | i | i | i | i
CC(C)OC(=O)c1cccnc1SCc1cc(=O)n2ccccc2n1 | i | i | i | i | -6 | i | i | i | i | i | nt
COc1ccccc1CC(NC(C)=O)C(=O)NC1CCN(C(=O)c2cccc(Cl)c2)CC1 (stereo not drawn) | i | i | i | i | i | nt | nt | nt | nt | nt | nt
CC1(C)CC(=O)c2cnc(NC3CC3)nc2C1 | i | i | i | i | i | nt | nt | nt | nt | nt | nt
CCOC(=O)N1CCN(S(=O)(=O)c2ccc(C(=O)N(CCCN(C)C)c3nc4cc(OC)ccc4s3)cc2)CC1 | i | i | i | i | -5.6 | i | i | -25% | 81% | 73% | i
NS(=O)(=O)c1ccc(CCNC(=O)COC(=O)/C=C/c2ccc(Cl)cc2)cc1 | i | i | i | i | -5.4 | i | i | i | i | i | i
CCOC(=O)c1sc(=S)n(-c2ccc(OC)cc2)c1C | i | i | i | i | -6.3 | i | i | 10% | i | 52% | nt

Bioassay records (PubChem BioAssay)
